Data: PubChem BioAssay AID720543 (The Scripps Research Institute Molecular Screening Center, 2013)
Among all 370,000 compounds or so, about 2,000 (0.54%) were called active.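 The calls were made as follows: active = inhibition exceeding the mean over every tested compound plus 3 SD (cut at about 30% in these data); inactive = the rest.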 The entries come from a sample that favours actives as a whole.

target: (Lyso)-N-acylphosphatidylethanolamine lipase (Mus musculus) (UniProt Q8VD66); assay: mouse ABHD4 hydrolase activity blockers – biochemical, fluorescence polarization, primary screen (AID 720543); conditions: purified mABHD4, FP-Rh probe fluorescence polarization; at 8.92 µM; hits give high values
In short: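 Assay system: mouse ABHD4 enzyme, wild type / Also added: fluorescent activity-based probe FP-Rh / Doses: single nominal dose of 8.92 µM, 0.89% DMSO final / Timing: 45 min compound pre-incubation plus 60 min probe step, 25 °C / Signal: FP readout, ex 525 nm / em 598 nm / Control set: S159A mutant/DMSO as 100%, compound-well median as 0%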

Chain of (Lyso)-N-acylphosphatidylethanolamine lipase (Mus musculus) (Q8VD66 whole entry, looked up): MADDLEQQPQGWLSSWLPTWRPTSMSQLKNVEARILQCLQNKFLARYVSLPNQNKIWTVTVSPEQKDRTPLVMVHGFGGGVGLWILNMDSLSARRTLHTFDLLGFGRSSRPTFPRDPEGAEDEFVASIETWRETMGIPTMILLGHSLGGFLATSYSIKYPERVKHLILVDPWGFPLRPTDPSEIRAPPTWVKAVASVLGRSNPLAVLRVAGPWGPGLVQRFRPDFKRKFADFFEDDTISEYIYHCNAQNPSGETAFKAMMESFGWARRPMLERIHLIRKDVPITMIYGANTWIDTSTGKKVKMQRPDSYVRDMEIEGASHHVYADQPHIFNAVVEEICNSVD

Structure (SMILES)	inhibition
CC12CN3CC(C)(CN(C1)C3c1cccs1)C2 (stereo not given)	2.23% (inactive)
C/C=C/CC1(CC)C(=O)NC(=S)NC1=O	5.1% (inactive)
Clc1ccc([C@@H]2CC3CCC2N3)cn1 (stereo not given in full)	7.57% (inactive)
CO[C@H]([C@H](C)/C=C/N(C)C=O)[C@@H](C)C(=O)CC[C@H](C)[C@H](O)[C@H](C)[C@H]1OC(=O)/C=C/C(C)=C/[C@H](O)[C@H](OC)C[C@@H]2C=CC[C@@H](C[C@H](OC)[C@@]3(CO3)[C@@H](OC)C[C@@H](OC)[C@@H]1C)O2	-6.78% (inactive)
c1ccc(C2NCc3ccccc3-n3cccc32)cc1 (stereo not given)	6.15% (inactive)
COc1cc(-n2c(=S)[nH]c3ccc(C)cc3c2=O)c(Cl)cc1Cl	36.9% (active)
CCOc1ccc(-c2cc(C)[n+](CCN(CC)CC)c(-c3ccc(OCC)cc3)c2)cc1	5.92% (inactive)
COc1ccc(NC(=O)N2CCC3(CC2)OCCO3)c(OC)c1	2.18% (inactive)
CCOc1cccc(=NC2CCCCC2)c2c(C)[nH]c(C)c12	34.4% (active)
O=c1c2ccccc2[nH]c(=S)n1-c1cccc(Cl)c1	6.67% (inactive)
